Results collected from several papers.
Protocols differ between the studies behind these lines.
Observed: thermal stability
Method: DSF
lecA: PA-I galactophilic lectin (lecA, Pseudomonas aeruginosa, UniProt Q05097)
DCLK1: Serine/threonine-protein kinase DCLK1 (DCLK1, Homo sapiens, UniProt O15075)
GAK: Cyclin-G-associated kinase (GAK, Homo sapiens, UniProt O14976)
SIRT2: NAD-dependent protein deacetylase sirtuin-2 (SIRT2, Homo sapiens, UniProt Q8IXJ6)

target | concentration | ΔTm | Compound
lecA | 4 mM | -11 °C | Cc1ccc(O)c(O)c1
DCLK1 | 10 µM | 0.4 °C | Cn1c2c(c3ccc(Cl)c(Cl)c31)C(C#N)C(C)(C)NC2=O (centres unmarked)
GAK | 10 µM | 6 °C | COc1ccc2nccc(Nc3cc(OC)c(OC)c(OC)c3)c2c1
SIRT2 | 25 µM | 5.35 °C | Cc1ccc(Cn2cc(COc3cccc(Cc4cnc(NC(=O)CSc5nc(C)cc(C)n5)s4)c3)nn2)cc1
DCLK1 | 10 µM | 0 °C | Cn1c2c(c3ccc(Cl)c(Cl)c31)C(C#N)C1(CCCC1)NC2=O (centres unmarked)
GAK | 10 µM | 2.6 °C | FC(F)(F)c1ccc2nccc(Nc3cccc(I)c3)c2c1
SIRT2 | 25 µM | 1.4 °C | COCCn1cc(COc2cccc(Cc3cnc(NC(=O)CSc4nc(-c5ccccc5)cc(-c5ccccc5)n4)s3)c2)nn1
lecA | 4 mM | 0.4 °C | O=C(c1ccccc1)c1ccc(O)c(O)c1
